The source made the active and inactive calls.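 How the source made its calls, unless noted: active means Her2 level under about 52% in both replicate screens, with viability over 70% of control (limit read from the data); inconclusive means Her2 under the limit in one screen only, or viability under 70%; inactive means Her2 level above the set limit.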
What was measured:
[1] = Her2 expression decrease, cell viability multiplex – SKBR3 breast tumor cells, AlphaScreen, ATP viability, primary screen (AID 461); conditions: SKBR3 Her2 protein level, 18-24 h, measured here: SKBR3 viability, ATP luminescence, at 10 µM;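 on Her2 level: lower value means less Her2 protein in the cells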;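 on viability: percent of carrier control wells set as 100% viability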
[2] = target: Receptor tyrosine-protein kinase erbB-2 (Homo sapiens) (UniProt P04626); assay: as above; conditions: 18-24 h, at 10 µM, stronger effect = lower value
Receptor tyrosine-protein kinase erbB-2 (Homo sapiens), sequence (P04626 whole entry, looked up): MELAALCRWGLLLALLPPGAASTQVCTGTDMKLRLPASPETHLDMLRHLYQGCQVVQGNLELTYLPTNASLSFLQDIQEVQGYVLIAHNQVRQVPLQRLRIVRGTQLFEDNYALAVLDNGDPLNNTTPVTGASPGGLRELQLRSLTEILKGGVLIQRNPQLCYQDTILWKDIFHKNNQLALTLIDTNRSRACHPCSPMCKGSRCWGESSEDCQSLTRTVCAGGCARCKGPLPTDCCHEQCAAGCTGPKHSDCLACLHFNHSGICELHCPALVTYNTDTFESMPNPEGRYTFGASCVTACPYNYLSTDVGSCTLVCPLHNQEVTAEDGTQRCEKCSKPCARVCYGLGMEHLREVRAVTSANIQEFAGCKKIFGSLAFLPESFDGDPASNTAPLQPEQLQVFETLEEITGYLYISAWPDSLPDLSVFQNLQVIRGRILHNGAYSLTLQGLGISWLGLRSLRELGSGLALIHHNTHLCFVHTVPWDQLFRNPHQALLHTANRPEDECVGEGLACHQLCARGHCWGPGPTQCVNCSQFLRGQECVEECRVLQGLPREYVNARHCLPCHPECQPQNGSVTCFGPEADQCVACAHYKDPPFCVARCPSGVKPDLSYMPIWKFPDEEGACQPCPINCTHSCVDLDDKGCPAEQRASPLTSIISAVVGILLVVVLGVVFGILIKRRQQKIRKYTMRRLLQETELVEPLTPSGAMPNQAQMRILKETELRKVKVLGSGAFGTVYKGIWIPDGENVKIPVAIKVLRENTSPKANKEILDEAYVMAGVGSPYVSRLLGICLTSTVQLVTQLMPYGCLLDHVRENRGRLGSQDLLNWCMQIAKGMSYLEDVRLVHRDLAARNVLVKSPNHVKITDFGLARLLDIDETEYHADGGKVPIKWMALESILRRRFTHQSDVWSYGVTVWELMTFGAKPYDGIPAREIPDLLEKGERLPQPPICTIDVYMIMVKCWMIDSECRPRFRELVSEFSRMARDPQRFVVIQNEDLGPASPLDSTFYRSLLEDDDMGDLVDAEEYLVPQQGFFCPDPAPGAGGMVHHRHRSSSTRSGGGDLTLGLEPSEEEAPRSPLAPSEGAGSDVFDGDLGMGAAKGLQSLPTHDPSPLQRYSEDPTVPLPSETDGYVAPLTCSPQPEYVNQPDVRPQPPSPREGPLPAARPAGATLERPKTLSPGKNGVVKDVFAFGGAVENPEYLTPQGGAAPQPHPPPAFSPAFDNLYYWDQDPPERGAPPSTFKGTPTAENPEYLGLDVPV

[3] = reduced viability of SK-BR-3 breast cancer cells – cell-based, 24 h, human, pilot screen (AID 572;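 active means viability at or below 10% of carrier control in both of two separate runs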;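 further: compound exposure lasted between 18 and 24 h rather than exactly 24 h; 100% = carrier-treated control wells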); conditions: SK-BR-3 viability, CellTiter-Glo luminescence, at 10 µM, stronger effect = lower value
[4] = HUVEC growth inhibition – cell-based, human, primary screen (AID 575;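 active means viability at or below 30% in both replicate assays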;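 further: 100% = median of untreated cell wells with 0.1% DMSO on each plate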); conditions: HUVEC proliferation, CellTiter-Glo luminescence, 72 h; at 10 µM; stronger effect = lower value
How it was run: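 Test system: primary human umbilical vein endothelial cells. Quantity: 1250 cells/well. Compound: single 10 µM dose, 0.1% DMSO, from 5x medium stock. Timing: 72 h treatment at 37 °C. Detection: ATP-based CellTiter-Glo luminescent read. Benchmarks: vehicle and MePR control wells. Format: 384-well plates coated with collagen.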

[5] = H69AR cell proliferation blockers – human, duplicate replicates, primary screen (AID 580;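 active means viability at or under a set limit in both replicates, limit being median viability minus 3 SD, cut at about 48% in these data, passing the limit was not always enough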;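 further: 100% = mean luminescence of untreated wells and 0% = no signal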); conditions: H69AR lung tumor cells viability, ATP luminescence, 72 h; at 10 µM; stronger effect = lower value
[6] = MRP1 drug-resistance reversers in H69AR cells – cell-based, doxorubicin co-treatment, pilot screen (AID 601;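 active means viability loss from added drug above about 55%, and viability with drug at most 40%, in both replicates, limit read from the data, passing the limit was not always enough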); conditions: CellTiter-Glo, 72 h, at 10 µM; for differential viability (reversal): stronger effect = higher value
[7] = yeast transport mutant growth inhibition pilot in 384-well plates, post-Golgi transport modulator project (AID 636; in the data active means inhibition above about 31%); conditions: absorbance 615 nm, about 18 h, stronger effect = higher value
[8] = growth suppression of yeast trafficking mutant, preliminary HTS, modulators of trafficking downstream of Golgi apparatus project, 1536-format plate, OD 615 nm (AID 637; in the data active means inhibition above about 30%); conditions: yeast transport mutant growth, absorbance 615 nm, 18 h; stronger effect = higher value
[9] = H69AR cells + 2 uM doxorubicin, measured here: viability with 2 uM doxorubicin, stronger effect = lower value
[10] = H69AR cells, compound alone cytotoxicity

| Structure (SMILES) | viability [1] | Her2 level [2] | viability [3] | viability [4] | viability [5] | differential viability (reversal) ([6]; H69AR cells + 2 uM doxorubicin) | viability [6, 9] | viability [6, 10] | inhibition [7] | inhibition [8] |
| --- | --- | --- | --- | --- | --- | --- | --- | --- | --- | --- |
| Cc1cccn2c(=O)c3cc(C(=O)N4CCCc5ccccc54)n(C)c3nc12 | 86.5% | 80% (inactive) | 86.5% (inactive) | 97.2% (inactive) | 90.2% (inactive) | 1.01% (inactive) | 89.2% | 90.2% | -1.89% (inactive) | -5.08% (inactive) |
| Cc1ccc(CCNC(=O)CC2Oc3ccc(C)cc3NC2=O)cc1 (stereo not given) | 90% | 93.5% (inactive) | 90% (inactive) | 74.5% (inactive) | 96% (inactive) | 3.38% (inactive) | 92.6% | 96% | 5.47% (inactive) | -2.46% (inactive) |
| CCCN1C2CCCC1CC(NC(=O)c1ccccc1F)C2 (stereo not given) | 99% | 96.5% (inactive) | 99% (inactive) | 94.2% (inactive) | 106% (inactive) | 19.6% (inactive) | 86% | 106% | -4.93% (inactive) | 5.4% (inactive) |
| Cc1cc2c(cc1C)-c1nnnn1C(C)(C)C2 | 110% | 97.5% (inactive) | 110% (inactive) | 101% (inactive) | 91.9% (inactive) | 4.78% (inactive) | 87.1% | 91.9% | -9.07% (inactive) | -5.24% (inactive) |
| COc1ccc(S(=O)(=O)NCCC(=O)NC2CCCCCCC2)cc1 | 108% | 85.5% (inactive) | 108% (inactive) | 105% (inactive) | 88.6% (inactive) | 2.31% (inactive) | 86.3% | 88.6% | 0% (inactive) | -8.2% (inactive) |
| CCCN(C(=O)CSc1nnc(-c2ccoc2C)n1N)C1CCS(=O)(=O)C1 (stereo not given) | 86.5% | 88.5% (inactive) | 86.5% (inactive) | 79.7% (inactive) | 94.8% (inactive) | 7.94% (inactive) | 86.9% | 94.8% | -2.6% (inactive) | 2.13% (inactive) |
| CC1CCCCC1NC(=O)Cn1nnc(-c2ccc(Cl)cc2)n1 (stereo not given) | 86% | 92.5% (inactive) | 86% (inactive) | 72.7% (inactive) | 91.9% (inactive) | 14.6% (inactive) | 77.3% | 91.9% | -1.3% (inactive) | -5.4% (inactive) |
| O=C(C1CCN(S(=O)(=O)N2CCC3(CC2)OCCO3)CC1)N1CCOCC1 | 98% | 114% (inactive) | 98% (inactive) | 99.4% (inactive) | 94.1% (inactive) | 3.86% (inactive) | 90.3% | 94.1% | 0.92% (inactive) | 7.38% (inactive) |
| CCN1CCN(Cc2ccc(NC(=O)Nc3ccc(SC)cc3)cc2)CC1 | 97.5% | 82.5% (inactive) | 97.5% (inactive) | 62% (inactive) | 98.4% (inactive) | 18.2% (inactive) | 80.1% | 98.4% | -4.93% (inactive) | 1.94% (inactive) |
| CS(=O)(=O)N1CCN(CC2CC3C=CC2C3)CC1 (stereo not given) | 110% | 98% (inactive) | 110% (inactive) | 111% (inactive) | 101% (inactive) | 9.65% (inactive) | 91.1% | 101% | -6.35% (inactive) | 3.17% (inactive) |
| COc1ccc(-c2noc(-c3ccccc3C(=O)Nc3cccnc3)n2)cc1OC | 89.5% | 83% (inactive) | 89.5% (inactive) | 80.6% (inactive) | 90.4% (inactive) | 14.8% (inactive) | 75.7% | 90.4% | -3.6% (inactive) | -2.38% (inactive) |
| CCN(CC)c1ccc(/C=N/n2nnnc2N)c(O)c1 | 119% | 80% (inactive) | 119% (inactive) | 57.6% (inactive) | 14.4% (active) | -42.7% (inactive) | 57.2% | 14.4% | 0.52% (inactive) | -1.15% (inactive) |
| CCOC(=O)CNC(=O)c1c(C)nn(-c2ccccc2)c1Cl | 98.5% | 86.5% (inactive) | 98.5% (inactive) | 96.2% (inactive) | 90% (inactive) | -0.915% (inactive) | 90.9% | 90% | -2.63% (inactive) | -7.27% (inactive) |
| CCCCCC1CC(CC(C)C(=O)Nc2nncs2)C(=O)O1 (stereo not given) | 90.5% | 86.5% (inactive) | 90.5% (inactive) | 85.2% (inactive) | 93.3% (inactive) | 7.83% (inactive) | 85.4% | 93.3% | -5.6% (inactive) | -2.86% (inactive) |
| COc1ccc(-n2c(Cc3cccn3C)nnc2SCC(=O)Nc2cccc(C)c2C)cc1 | 88.5% | 97% (inactive) | 88.5% (inactive) | 91.4% (inactive) | 93.8% (inactive) | -2.92% (inactive) | 96.7% | 93.8% | -0.64% (inactive) | -6.67% (inactive) |
| CC(=O)c1ccc(NC(=O)c2noc3c2CCCCC3)cc1 | 126% | 88% (inactive) | 126% (inactive) | 114% (inactive) | 98% (inactive) | 17.3% (inactive) | 80.6% | 98% | -5.26% (inactive) | 0.73% (inactive) |
